# Laboratory results published in ChEMBL document CHEMBL1275447 (Antimicrob Agents Chemother, 2008).
# How the values were obtained:
# [1] = fT>MIC in human infected with Pseudomonas aeruginosa isolate 1029 at 500 mg administered as 1 hr infusion; type: functional
# [2] = fT>MIC in neutropenic mouse infected with Pseudomonas aeruginosa isolate 906 at 500 mg administered as 1 hr infusion; type: functional
# Procedure, shortened: (§1)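 Free-drug time above MIC simulated from one-compartment mouse serum PK (25.2% protein binding). The mice were cyclophosphamide-neutropenic and uranyl nitrate-renally impaired. Regimen was subcutaneous 10, 15, 2.5, 1.25, 0.5, 0.25 mg/kg at 0, 0.5, 2.5, 4, 5.5, 7 h, repeated every 8 h over 24 h.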
# Pseudomonas aeruginosa [3] = experiment: Antibacterial activity against Pseudomonas aeruginosa isolate 1036 by microdilution method; type: functional
# Pseudomonas aeruginosa [4] = experiment: Antibacterial activity against Pseudomonas aeruginosa isolate 931 by fractionation study; type: functional
# [5] = Cmax in healthy human at 500 mg administered as 1 hr infusion; type: ADME, organism-based; design: dose 500 mg; conditions: in vivo, iv
# [6] = fT>MIC in human infected with Pseudomonas aeruginosa isolate 1050 at 500 mg administered as 4 hr infusion; type: functional
# [7] = fT>MIC in neutropenic mouse infected with Pseudomonas aeruginosa isolate 1055 at 500 mg administered as 1 hr infusion; type: functional; procedure, shortened: as §1
# [8] = fT>MIC in human infected with Pseudomonas aeruginosa isolate 1060 at 500 mg administered as 1 hr infusion; type: functional
# [9] = Cmax in Pseudomonas aeruginosa ATCC 27853 infected neutropenic ICR mouse at 10 mg/kg, sc administered as single dose 2 hrs postinfection by HPLC; type: ADME, organism-based; design: dose 10 mg/kg, route subcutaneous; conditions: in vivo
# Procedure, shortened: (§2)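 Neutropenic mice (cyclophosphamide ip 150 and 100 mg/kg, 4 and 1 days before inoculation) with uranyl nitrate 5 mg/kg ip 3 days before, for renal impairment. Thigh infection with ATCC 27853 at 10⁶ CFU/ml, 0.1 ml per thigh. Single sc doses 2 h later. Intracardiac blood from 6–12 mice per time point, eight time points over 4 h. Serum assayed by HPLC (linear 0.5–40 μg/ml). One-compartment first-order fit.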
# [10] = Clearance in Pseudomonas aeruginosa ATCC 27853 infected neutropenic ICR mouse at 150 mg/kg, sc administered as single dose 2 hrs postinfection; type: ADME, organism-based; design: dose 150 mg/kg, route subcutaneous; conditions: in vivo; procedure, shortened: as §2
# Pseudomonas aeruginosa [11] = experiment: Antibacterial activity against Pseudomonas aeruginosa isolate 931 by microdilution method; type: functional
# Procedure, shortened: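 CLSI broth microdilution in cation-adjusted Mueller-Hinton broth (20–25 mg/liter Ca, 10–12.5 mg/liter Mg). Standard inoculum 10⁵ CFU/ml, incubated in ambient air. Clinical hospital isolates.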
# [12] = fT>MIC in neutropenic mouse infected with Pseudomonas aeruginosa isolate 979 at 500 mg administered as 4 hr infusion; type: functional
# Procedure, shortened: (§3)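 Mouse fT>MIC was modelled with first-order one-compartment serum PK and 25.2% binding. Mice were neutropenic (cyclophosphamide) with uranyl nitrate renal impairment. Subcutaneous doses were 5.5, 2.25, 4.5, 4.5, 4.5, 4.5, 0.75, 0.375 mg/kg at 0, 0.5, 1.5, 2.5, 3.5, 4.5, 6, 7.5 h per 8-h interval over 24 h.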
# Pseudomonas aeruginosa [13] = experiment: Antibacterial activity against Pseudomonas aeruginosa isolate 1006 by microdilution method; type: functional
# [14] = fT>MIC in neutropenic mouse infected with Pseudomonas aeruginosa isolate 1055 at 500 mg administered as 4 hr infusion; type: functional; procedure, shortened: as §3
# [15] = fT>MIC in neutropenic mouse infected with Pseudomonas aeruginosa isolate 936 at 500 mg administered as 4 hr infusion; type: functional; procedure, shortened: as §3
# Pseudomonas aeruginosa [16] = experiment: Antibacterial activity against Pseudomonas aeruginosa isolate 1029 by microdilution method; type: functional
# [17] = fT>MIC in human infected with Pseudomonas aeruginosa isolate 1055 at 500 mg administered as 1 hr infusion; type: functional
# [18] = Clearance in Pseudomonas aeruginosa ATCC 27853 infected neutropenic ICR mouse at 10 mg/kg, sc administered as single dose 2 hrs postinfection; type: ADME, organism-based; design: dose 10 mg/kg, route subcutaneous; conditions: in vivo; procedure, shortened: as §2
# [19] = fT>MIC in human infected with Pseudomonas aeruginosa isolate 993 at 500 mg administered as 1 hr infusion; type: functional
# [20] = fT>MIC in human infected with Pseudomonas aeruginosa isolate 1062 at 500 mg administered as 4 hr infusion; type: functional
# [21] = fT>MIC in human infected with Pseudomonas aeruginosa isolate 944 at 500 mg administered as 4 hr infusion; type: functional
# Pseudomonas aeruginosa [22] = experiment: Antibacterial activity against Pseudomonas aeruginosa isolate 1060 by fractionation study; type: functional
# Pseudomonas aeruginosa [23] = experiment: Antibacterial activity against Pseudomonas aeruginosa isolate 936 by microdilution method; type: functional
# [24] = fT>MIC in human infected with Pseudomonas aeruginosa isolate 906 at 500 mg administered as 1 hr infusion; type: functional
# [25] = fT>MIC in human infected with Pseudomonas aeruginosa isolate 1060 at 500 mg administered as 4 hr infusion; type: functional
# [26] = fT>MIC in human infected with Pseudomonas aeruginosa isolate 1062 at 500 mg administered as 1 hr infusion; type: functional
# [27] = fT>MIC in human infected with Pseudomonas aeruginosa isolate 1058 at 500 mg administered as 1 hr infusion; type: functional
# [28] = AUC (0 to 24 hrs) in Pseudomonas aeruginosa ATCC 27853 infected neutropenic ICR mouse at 150 mg/kg, sc administered as single dose 2 hrs postinfection; type: ADME, organism-based; design: time < 24 hr, dose 150 mg/kg, route subcutaneous; conditions: plasma; procedure, shortened: as §2
# [29] = fT>MIC in neutropenic mouse infected with Pseudomonas aeruginosa isolate 927 at 500 mg administered as 4 hr infusion; type: functional; procedure, shortened: as §3
# [30] = fT>MIC in neutropenic mouse infected with Pseudomonas aeruginosa isolate 1052 at 500 mg administered as 4 hr infusion; type: functional; procedure, shortened: as §3
# [31] = fT>MIC in neutropenic mouse infected with Pseudomonas aeruginosa isolate 1029 at 500 mg administered as 4 hr infusion; type: functional
# [32] = fT>MIC in neutropenic mouse thigh infection model at 4 to 8 ug/ml after 24 hrs; type: functional; procedure, shortened: as §1
# [33] = fT>MIC in human infected with Pseudomonas aeruginosa isolate 931 at 500 mg administered as 4 hr infusion; type: functional
# Pseudomonas aeruginosa [34] = experiment: Antibacterial activity against Pseudomonas aeruginosa isolate 1055 by microdilution method; type: functional
# [35] = fT>MIC in neutropenic mouse infected with Pseudomonas aeruginosa isolate 1036 at 500 mg administered as 1 hr infusion; type: functional
# [36] = fT>MIC in neutropenic mouse infected with Pseudomonas aeruginosa isolate 1005 at 500 mg administered as 4 hr infusion; type: functional
# [37] = fT>MIC in neutropenic mouse infected with Pseudomonas aeruginosa isolate 1029 at 500 mg administered as 1 hr infusion; type: functional
# [38] = fT>MIC in human infected with Pseudomonas aeruginosa isolate 968 at 500 mg administered as 1 hr infusion; type: functional
# [39] = fT>MIC in neutropenic mouse infected with Pseudomonas aeruginosa isolate 896 at 500 mg administered as 4 hr infusion; type: functional; procedure, shortened: as §3
# Pseudomonas aeruginosa [40] = experiment: Antibacterial activity against Pseudomonas aeruginosa isolate 906 by microdilution method; type: functional
# [41] = fT>MIC in human infected with Pseudomonas aeruginosa isolate 1052 at 500 mg administered as 1 hr infusion; type: functional
# Pseudomonas aeruginosa [42] = experiment: Antibacterial activity against Pseudomonas aeruginosa isolate 979 by microdilution method; type: functional
smiles,measurement,setting,value
C[C@@H](O)[C@H]1C(=O)N2C(C(=O)O)=C(S[C@@H]3CN[C@H](CNS(N)(=O)=O)C3)[C@H](C)[C@H]12 [DORIPENEM],fT>MIC,[1],100%
same,fT>MIC,[2],42.5%
same,MIC,Pseudomonas aeruginosa [3],2 µg/mL
same,MIC,Pseudomonas aeruginosa [4],3 µg/mL
same,Cmax,[5],21800 ng/mL
same,fT>MIC,[6],55%
same,fT>MIC,[7],75%
same,fT>MIC,[8],27.5%
same,Cmax,[9],16300 ng/mL
same,CL/F,[10],14.2 mL/min/kg
same,MIC,Pseudomonas aeruginosa [11],4 µg/mL
same,fT>MIC,[12],70%
same,MIC,Pseudomonas aeruginosa [13],8 µg/mL
same,fT>MIC,[14],95%
same,fT>MIC,[15],0%
same,MIC,Pseudomonas aeruginosa [16],0.125 µg/mL
same,fT>MIC,[17],72.5%
same,CL/F,[18],11.2 mL/min/kg
same,fT>MIC,[19],100%
same,fT>MIC,[20],95%
same,fT>MIC,[21],55%
same,MIC,Pseudomonas aeruginosa [22],2.75 µg/mL
same,MIC,Pseudomonas aeruginosa [23],8 µg/mL
same,fT>MIC,[24],40%
same,fT>MIC,[25],55%
same,fT>MIC,[26],72.5%
same,fT>MIC,[27],40%
same,AUC(0-t) at 24 h,[28],168 µg·h/mL
same,fT>MIC,[29],0%
same,fT>MIC,[30],82.5%
same,fT>MIC,[31],100%
same,fT>MIC,[32],20%
same,fT>MIC,[33],55%
same,MIC,Pseudomonas aeruginosa [34],0.5 µg/mL
same,fT>MIC,[35],42.5%
same,fT>MIC,[36],82.5%
same,fT>MIC,[37],100%
same,fT>MIC,[38],7.5%
same,fT>MIC,[39],0%
same,MIC,Pseudomonas aeruginosa [40],2 µg/mL
same,fT>MIC,[41],55%
same,MIC,Pseudomonas aeruginosa [42],2 µg/mL
